Bioassay records: PubChem BioAssay, several laboratories
Measles CPE = protection of cells from measles virus | Measles virus-infected cells, CPE protection, absorbance | protection (pct of control), % at 4 µM | 1.5% of 140,000 active; in the data active = protection mostly above about 24%, no sharp cut-off; inactive = mostly below about 26%
Yeast life ext = extends the lifespan of yeast | S. cerevisiae growth with nicotinamide, OD615; deaD strain in restrictive glucose medium | inhibition of the nicotinamide effect, % at 10 µM | 0.68% of 130,000 active;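 active = inhibition above a set limit, placed 3 SD over the median of all compounds, cut at about 26% in these data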;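 note: 0% = nicotinamide-treated wells and 100% = cells grown without nicotinamide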
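Assay system: engineered S. cerevisiae DeaD replicative-lifespan strain, galactose-grown log-phase cells; medium: restrictive CSMM-D dextrose medium; also added: nicotinamide, 1.5 mM, co-present with compound; schedule: 48 h compound exposure at 30 °C, humidified; detection: absorbance at 615 nm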
BB579 growth dn = yeast BB579 growth reduction in restrictive medium; AID 804; S. cerevisiae BB579 growth, OD615, 48 h; inhibition, % at 10 µM; 0.51% of 140,000 active;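 active = inhibition above a set limit, 3 SD over the mean compound inhibition, cut at about 44% in these data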
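Material: Saccharomyces cerevisiae DeaD strain BB579, replicative lifespan model yeast; buffer or medium: CSMM-D restrictive synthetic medium containing dextrose (glucose); compound: 10 µM single dose, DMSO 0.25%; timing: 48 h compound exposure at 30 °C after 4 h preincubation; signal: turbidity as optical density at 615 nm; benchmarks: positive control amphotericin B 10 µg/mL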
RAM network inh = blocks the yeast RAM network. S. cerevisiae dse1pr::URA3 reporter, 5-FOA growth OD615, 2 d; analog-sensitive cbk1-as2 kinase mutant strain. 1.8% of 190,000 active. inhibition, % at 50 µM;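 active = inhibition above a set limit, 3 SD over mean compound inhibition, cut at about 8.4% in these data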;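 note: 0% = DMSO-only wells with no growth and 100% = 10 µM 1-NA-PP1 full growth; inhibition rescues growth on 5-FOA so higher OD means more RAM inhibition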
WT yeast gro inh = growth inhibition of WT yeast, mitochondrial fusion screen; mitochondrial fusion phenotypic screen, WT strain; inhibition, % at 10 µM; 2.1% of 190,000 active; AID 1362; in the data active = inhibition above about 58%; tested in S. cerevisiae
hDAT+cocaine = modulates human dopamine transporter uptake under cocaine; 1.3% of 110,000 active; B-score at 10 µM; LLC-PK1 hDAT cells, [14C]-dopamine uptake with cocaine IC80; actives deviate in either direction; AID 449768;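 active = Z score or B-score, a plate-position-corrected score, falls beyond the plate's 99.7% confidence bounds, in either direction; inactive = both scores lie inside the 99.7% bounds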;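 note: scored against the spread of the other compound wells on the same plate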
Target sequence (Q01959 whole entry, looked up): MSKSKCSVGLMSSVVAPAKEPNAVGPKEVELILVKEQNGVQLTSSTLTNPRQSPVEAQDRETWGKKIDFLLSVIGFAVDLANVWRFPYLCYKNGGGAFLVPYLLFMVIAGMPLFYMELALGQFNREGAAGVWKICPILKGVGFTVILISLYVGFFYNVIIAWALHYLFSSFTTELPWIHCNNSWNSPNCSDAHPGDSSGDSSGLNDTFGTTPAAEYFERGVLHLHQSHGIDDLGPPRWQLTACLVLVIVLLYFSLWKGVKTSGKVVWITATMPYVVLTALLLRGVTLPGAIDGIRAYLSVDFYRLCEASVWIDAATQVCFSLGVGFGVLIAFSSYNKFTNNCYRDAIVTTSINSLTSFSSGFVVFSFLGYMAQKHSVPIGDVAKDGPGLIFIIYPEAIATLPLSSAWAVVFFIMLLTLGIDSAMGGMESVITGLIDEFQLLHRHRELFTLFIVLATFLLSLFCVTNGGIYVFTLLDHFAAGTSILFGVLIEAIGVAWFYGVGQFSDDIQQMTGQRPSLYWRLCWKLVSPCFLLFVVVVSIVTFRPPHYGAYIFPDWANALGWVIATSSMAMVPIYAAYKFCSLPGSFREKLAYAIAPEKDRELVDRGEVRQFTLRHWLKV
Numbers without * were called inactive; nt = no result shown. Most compounds without a hit are left out; they make up all but 6.1% or so of the library.

SMILES	Measles CPE	Yeast life ext	BB579 growth dn	RAM network inh	WT yeast gro inh	hDAT+cocaine
CCN1CCN(C(=O)c2ccc(COc3ccc(Cl)cc3)o2)CC1	42*	-11	20	2	14	1.2
Cc1cc(=O)[nH]c(-n2nc(C)c(Oc3ccccc3O)c2C)n1	3	-3	-54	0	-39	-0.039
Cc1ccn2c(C(=O)c3ccc(Cl)cc3)cnc2c1	19	-11	-2	1	1	-0.54
Cc1cc(C=NCCCO)c(C)n1-c1cc(Cl)ccc1Cl	nt	nt	nt	1	-4	nt
CC(CNC(=O)C(C)C)NC(=O)C(C)C (stereo unspecified)	27*	-7	-31	2	-28	0.85
Cc1cc(C)cc(NC(=O)c2ccc(Cn3nc(C)c(Cl)c3C)o2)c1	12	nt	-11	4	74*	2.4
O=C(CSc1nc2ccccc2s1)N/N=C/c1ccc(C(=O)O)cc1	nt	nt	nt	10*	-7	nt
O=C(CCN1C(=O)S/C(=C/c2ccc(Cl)cc2)C1=O)N1CCOCC1	42*	-4	-48	1	7	nt
COc1cc(-c2nnc(SCc3ccccc3Cl)o2)cc(OC)c1OC	17	-8	-81	11*	56	nt
CCCSc1ccc(-c2nn(-c3ccccc3)cc2/C=C(/C#N)C(=O)N2CCOCC2)cc1	14	10	-43	8.8*	-6	nt
C/C(=N\Nc1nc(N2CCCCCC2)nc(N2CCCCCC2)n1)c1ccccc1	nt	nt	nt	0	65*	nt
CCOC(=O)C1CCN(C(=O)c2sc3nc(C)nc(N4CCC(C)CC4)c3c2C)CC1	24	nt	2	0	9	1.5
COc1ccc(NC(=S)NNC(=O)COc2ccc(Cl)cc2Cl)cc1	nt	-4	0	0	69*	nt
CCOC(=O)c1c(NC(=O)CSc2nnnn2C)sc(C)c1C	22	-16	-63	0	-3	0.16
Cc1ccc(/C=C/C(=O)c2ccc(C)cc2)cc1	8	nt	-24	2	7	-0.46
CC1(C)[C@H]2CC=C(CN3CCC(N4CCC(C(=O)N5CCCC5)CC4)CC3)[C@@H]1C2	nt	nt	nt	-1	-2	nt
O=C(NC(=S)NCCC1=CCCCC1)c1ccccc1Br	nt	nt	nt	8	64*	nt
O=C(c1ccc(COc2ccc(Cl)cc2)o1)N1CCN(Cc2ccc3c(c2)OCO3)CC1	10	2	-107	0	76*	0.31
Cc1nn(-c2ccccc2)c(Cl)c1/C=C1\SC(=S)NC1=O	4	18	-55	0	50	-4.4*
Cc1cc(N/N=C/c2ccc(Cl)cc2)nc(NCc2ccccc2)n1	6	-9	-65	0	96	nt
CC(=O)Nc1nc(-c2ccccc2)nc(C)c1C(C)=O	10	-14	8	0	13	-8.5*
CCCc1nnc(NC(=O)CSc2nc3ccccc3[nH]2)s1	nt	nt	nt	0	-6	nt
COc1ccc2c(c1[N+](=O)[O-])CCC/C2=N/OC(=O)c1ccccc1SC	17	-25	-40	3	2	-0.022
O=C(c1ccccc1)N1CCCCCC1	2	6	-19	1	2	nt
CCN(CC)CCNc1nc(-c2ccco2)c2c(c1C#N)CC(C)(C)OC2	15	-26	-36	1	19	-0.02
SMILES	Measles CPE	Yeast life ext	BB579 growth dn	RAM network inh	WT yeast gro inh	hDAT+cocaine
O=C(Cn1cnc2c(cnn2-c2ccccc2)c1=O)Nc1cc(S(=O)(=O)N2CCOCC2)ccc1Cl	7	2	-22	6	8	nt
N/N=C(/Cc1nc2ccccc2[nH]1)c1ccc([N+](=O)[O-])cc1	nt	nt	nt	1	90*	nt
Cc1cc(C)c(NC(=S)N(CCCN2CCN(C)CC2)Cc2cccs2)c(C)c1	nt	nt	nt	1	8	nt
CC(C)OC(=O)c1cccc(NC(=O)CSc2nnc(N)s2)c1	nt	nt	nt	1	13	nt
COc1ccc(CCNC(=O)CSc2cn(Cc3ccccc3)c3ccccc23)cc1OC	4	10	-35	10*	-12	-0.94
CCc1ccc(NC(=O)N(Cc2ccco2)C(C)c2cccs2)cc1 (stereo unspecified)	9	-19	-35	11*	2	-0.9
Cc1ccc([N+](=O)[O-])cc1NC(=O)C(Sc1ccccc1)c1ccccc1 (stereo unspecified)	9	-1	-53	9.1*	8	nt
Cc1cc(C(=O)CCl)c(C)n1CCc1ccc(F)cc1	nt	nt	nt	2	3	nt
O=C(NCc1cccnc1)NC1(C(F)(F)F)Oc2ccc(Cl)cc2O1 (stereo unspecified)	0	-12	-17	0	8	-7.4*
CCOc1ccc(NC(=S)Nc2ccc(OCc3ccccc3)cc2)cc1	44*	3	-25	2	-1	nt
CC1(C)CCCN(C(=O)c2ccc3c(c2NCCO)C(=O)c2ccccc2C3=O)C1	2	8	-28	1	43	nt
Cc1ccccc1C(=O)Nc1ccc(C(=O)N/N=C/c2ccncc2)cc1	nt	nt	nt	-1	8	nt
O=C(Nc1ccc2snnc2c1)N1CCSCC1	6	nt	-6	0	-10	1.4
O=C1OC(c2ccccc2)c2ccc3ccccc3c21 (stereo unspecified)	9	-1	-14	2	-9	nt
CSc1nc(NCc2ccco2)c2c3c(sc2n1)CN(C)CC3	12	-30	-60	1	9	0.29
COc1ccc(Cl)cc1C(=O)NNC(=O)CSc1nnnn1C	nt	nt	nt	1	3	nt
CC1=NN(c2ccc(C)cc2C)C(=O)C1C(c1cccc(O)c1)C1C(=O)N(c2ccc(C)cc2C)N=C1C (stereo unspecified)	23	3	-26	4	-17	nt
CCOCC(=O)Nc1cc(C(=O)OC)ccc1C(=O)OC	9	-6	-10	2	-2	-0.077
Oc1ccccc1/C=N/Nc1cc(N2CCCC2)nc(N2CCCC2)n1	9	-8	-5	0	74*	nt
Cc1noc(C)c1CSc1nc2sc3c(c2c(=O)n1C)CCCC3	96*	-10	-28	2	15	0.85
COc1ccc(CN(CC(=O)NC2CCCC2)C(=O)c2ccc(-c3ccccc3)[nH]2)cc1	nt	nt	nt	8.8*	48	nt
Cc1ccc(-n2c(O)c(C=Nc3ccccc3-c3n[nH]c(=S)[nH]c3=O)c3ccccc3c2=O)c(C)c1	nt	nt	nt	11*	15	nt
O=C(N/N=C/c1ccc(N2CCCCC2)o1)C(O)(c1ccccc1)c1ccccc1	12	0	-30	5	9	nt
Cc1ccc(NC(=O)CN2c3cccc4cccc(c34)S2(=O)=O)cc1S(=O)(=O)N1CCOCC1	8	2	-34	2	-7	nt
CCCCC(=O)N/N=C(/C)C1=C(C)C(C)(C)OC1=O	nt	nt	nt	2	-10	nt
O=C(Nc1ccc(OC(F)F)cc1)Nc1cccc(C(F)(F)F)c1	8	-14	-86	2	83*	0.09
COc1ccc(-c2cnc(OC(C)(C)C)nc2OC(C)(C)C)cc1OC	21	-10	-11	0	26	0.59
COc1ccc(-n2c(SCC(N)=O)nnc2-c2ccc(NS(=O)(=O)c3ccc(C)cc3)cc2)cc1	17	-5	-14	5	11	-0.28
